Measurements published in publication PMC2764840 (Nature immunology, 2009).

How the values were obtained:
[1] = system: AND TCRtg DP thymocytes (AND.Rag1^−/−H-2^d); experiment: CD69 upregulation assay, AND thymocytes; assay type: cell-based, mouse; details: I-E^k-Ig dimers + anti-CD28, overnight
In short: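 Plates coated overnight at 4°C in PBS with 1 µg/well self-peptide-loaded I-E^k-Ig dimer (S2-cell-expressed, Protein A-purified; loaded 72 h at 37°C in 0.2 M citrate–PO₄ pH 5.0, then neutralized with 1 M pH 9.0) plus 10 µg/well anti-CD28. Thymocytes (1 × 10⁶/well) cultured overnight at 37°C in IMDM/10% FCS/2-ME; CD69 by flow cytometry. Two independent experiments.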

[2] = system: AND TCRtg CD4^+ peripheral T cells; experiment: Co-agonist assay; assay type: cell-based, mouse; details: I-E^k-Ig dimers
In short: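 I-E^k-Ig dimers co-loaded with MCC and test or Hb control peptide at ratios of 1:10 to 1:1,000 (pH 5.0 citrate–PO₄, 37°C, 72 h), coated at 1 µg/well in triplicate. One to 2 × 10⁶ purified splenic AND CD4⁺ T cells (H-2^b) were added per well and cultured three days. ³H-TdR was pulsed for the final 18–24 h. Values are mean ± s.d. of triplicates.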

[3] = system: AND TCRtg CD4^+ T cells in B6.K.Rag1^−/− mice; experiment: Homeostatic proliferation assay; assay type: in vivo, mouse; details: 0.5 mg i.p. on days -1 and +1; CFSE, flow cytometry
In short: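 Splenic AND CD4⁺ T cells were labeled with 5 µM CFSE, and 10⁶ cells/mouse were given retro-orbitally on day 0 to B6.K.Rag1⁻/⁻ recipients. Recipients received peptide i.p. (0.5 mg; also 0.1 mg) or Hb₆₄₋₇₆ control on days −1 and +1. After four days, inguinal and axillary nodes were pooled and CD4, Vα11 and CFSE analyzed by flow cytometry; totals counted. n = 8 mice/group over five experiments; Mann-Whitney.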

AND TCRtg DP thymocytes = experiment: Thymic reaggregate culture, positive selection of AND; assay type: cell-based, mouse; details: ANV41.2 I-E^k cells, 96 hours
In short: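 DP thymocytes from newborn (3–14 d) AND.Rag1⁻/⁻H-2^d mice, CD8-bead purified (1 × 10⁶), were pelleted with 5 × 10⁵ untreated ANV41.2 I-E^k cells as standing drops on transwells. Peptide was added to the lower well in I-20 plus medium (Hb control 30 µM). Cultures ran 96 h at 37°C, then CD4/CD8 flow for %CD4SP. Mean ± s.e.m. of 5 experiments; Mann-Whitney.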

Sequence: GKKVITAFNEGLK [Hb]
- CD69 upregulation (in words) [1]: did not upregulate CD69
- stimulation of AND T cells (in words) ([2]; MCC:peptide 1:20): stimulatory
- stimulation of AND T cells (in words) ([2]; MCC:peptide 1:1,000): non-stimulatory
- homeostatic proliferation of AND TCRtg T cells (in words) [3]: proliferation of the AND TCRtg T cells
- positive selection of AND CD4SP cells (in words) (AND TCRtg DP thymocytes): did not positively select AND TCRtg T cells in thymic reaggregate culture
